The text below walks through data of ChEMBL document CHEMBL5046221, “Identification of Pyrimidine-Based Lead Compounds for Understudied Kinases Implicated in Driving Neurodegeneration” (J Med Chem, 2022).

Data set [1] can be described thus: Effective permeability in PBS at 7.4 incubated for 5 hrs by PAMPA analysis. It is filed as ADME. The settings on record: pH 7.4, 5 h. Put shortly:
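PAMPA: DMSO stocks were diluted in PBS pH 7.4 and placed in the donor compartment, with PBS pH 7.4 in the acceptor, for 5 h. Both compartments were quantified by CLND against a calibration curve, with background nitrogen correction. Effective permeability was calculated from donor and acceptor concentrations using measured rather than assumed solubility.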

In data set [2] the target is T1, Serine/threonine-protein kinase 17B (Homo sapiens) (UniProt O94768).
T1 sequence (whole entry): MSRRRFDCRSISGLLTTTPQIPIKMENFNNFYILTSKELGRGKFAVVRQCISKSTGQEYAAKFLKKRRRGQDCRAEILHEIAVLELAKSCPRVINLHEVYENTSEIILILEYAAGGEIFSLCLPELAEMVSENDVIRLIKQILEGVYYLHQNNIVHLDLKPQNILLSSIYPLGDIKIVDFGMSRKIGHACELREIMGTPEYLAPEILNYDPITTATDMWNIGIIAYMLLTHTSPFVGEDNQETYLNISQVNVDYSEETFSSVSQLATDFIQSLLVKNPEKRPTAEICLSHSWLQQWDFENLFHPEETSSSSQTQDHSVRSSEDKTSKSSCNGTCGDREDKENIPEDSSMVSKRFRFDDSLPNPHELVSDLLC
The data set is described as follows: Inhibition of full length recombinant human DRAK2 using KKRPQRRYSNVF as substrate at 1 uM incubated for 120 mins in presence of [gamma-33P-ATP] by radiometric scintillation assay relative to control. A digest of the protocol: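 Eurofins radiometric kinase assay with ATP at Km for each kinase. Compound was tested at a single 1 μM concentration in duplicate, and the result is reported as percent of control.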

The target of data set [3] is T2, Serine/threonine-protein kinase 17A (Homo sapiens, UniProt Q9UEE5).
T2 sequence (Q9UEE5 whole entry): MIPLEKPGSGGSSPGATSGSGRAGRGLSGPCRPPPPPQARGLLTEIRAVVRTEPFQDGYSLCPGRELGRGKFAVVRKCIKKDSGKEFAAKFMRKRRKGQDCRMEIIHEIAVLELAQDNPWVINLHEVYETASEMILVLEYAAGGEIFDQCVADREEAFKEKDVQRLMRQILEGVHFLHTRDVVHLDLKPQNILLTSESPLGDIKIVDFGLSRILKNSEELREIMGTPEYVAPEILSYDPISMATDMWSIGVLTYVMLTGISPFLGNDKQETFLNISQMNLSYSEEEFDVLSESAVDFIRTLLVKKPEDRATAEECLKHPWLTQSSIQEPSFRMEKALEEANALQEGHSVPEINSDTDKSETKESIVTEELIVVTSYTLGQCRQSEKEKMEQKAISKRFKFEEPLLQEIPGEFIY
Description: Displacement of tracer K9 from NLuc fused DRAK1 (unknown origin) expressed in HEK293 cells by NanoBRET assay. It is filed as cell-based. On the technique in general: In BRET a luciferase serves as donor, and the signal depends on an acceptor being close.

A short description of data set [4]: Kinetic solubility of compound in PBS at pH 7.4 incubated for 24 hrs by chemiluminscent nitrogen detection method. Format: physicochemical. The settings on record: buffer, pH 7.4, 24 h. A digest of the protocol:
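Filtrates were quantified by total chemiluminescent nitrogen determination against a calibration curve, with correction for background nitrogen from DMSO and medium.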

Data set [5] deals with T3, Leucine-rich repeat serine/threonine-protein kinase 2 (Homo sapiens, UniProt Q5S007). Description: Inhibition of recombinant human LRRK2 (970 to end residues) using RLGRDKYKTLRQIRQ as substrate incubated for 40 mins in presence of [gamma-33P-ATP] by radiometric scintillation assay. Put shortly: (§1)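 Eurofins radiometric kinase assay run at ATP equal to Km for each kinase. 9-point dose–response in duplicate gives the IC50.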
T3 sequence (Q5S007 whole entry): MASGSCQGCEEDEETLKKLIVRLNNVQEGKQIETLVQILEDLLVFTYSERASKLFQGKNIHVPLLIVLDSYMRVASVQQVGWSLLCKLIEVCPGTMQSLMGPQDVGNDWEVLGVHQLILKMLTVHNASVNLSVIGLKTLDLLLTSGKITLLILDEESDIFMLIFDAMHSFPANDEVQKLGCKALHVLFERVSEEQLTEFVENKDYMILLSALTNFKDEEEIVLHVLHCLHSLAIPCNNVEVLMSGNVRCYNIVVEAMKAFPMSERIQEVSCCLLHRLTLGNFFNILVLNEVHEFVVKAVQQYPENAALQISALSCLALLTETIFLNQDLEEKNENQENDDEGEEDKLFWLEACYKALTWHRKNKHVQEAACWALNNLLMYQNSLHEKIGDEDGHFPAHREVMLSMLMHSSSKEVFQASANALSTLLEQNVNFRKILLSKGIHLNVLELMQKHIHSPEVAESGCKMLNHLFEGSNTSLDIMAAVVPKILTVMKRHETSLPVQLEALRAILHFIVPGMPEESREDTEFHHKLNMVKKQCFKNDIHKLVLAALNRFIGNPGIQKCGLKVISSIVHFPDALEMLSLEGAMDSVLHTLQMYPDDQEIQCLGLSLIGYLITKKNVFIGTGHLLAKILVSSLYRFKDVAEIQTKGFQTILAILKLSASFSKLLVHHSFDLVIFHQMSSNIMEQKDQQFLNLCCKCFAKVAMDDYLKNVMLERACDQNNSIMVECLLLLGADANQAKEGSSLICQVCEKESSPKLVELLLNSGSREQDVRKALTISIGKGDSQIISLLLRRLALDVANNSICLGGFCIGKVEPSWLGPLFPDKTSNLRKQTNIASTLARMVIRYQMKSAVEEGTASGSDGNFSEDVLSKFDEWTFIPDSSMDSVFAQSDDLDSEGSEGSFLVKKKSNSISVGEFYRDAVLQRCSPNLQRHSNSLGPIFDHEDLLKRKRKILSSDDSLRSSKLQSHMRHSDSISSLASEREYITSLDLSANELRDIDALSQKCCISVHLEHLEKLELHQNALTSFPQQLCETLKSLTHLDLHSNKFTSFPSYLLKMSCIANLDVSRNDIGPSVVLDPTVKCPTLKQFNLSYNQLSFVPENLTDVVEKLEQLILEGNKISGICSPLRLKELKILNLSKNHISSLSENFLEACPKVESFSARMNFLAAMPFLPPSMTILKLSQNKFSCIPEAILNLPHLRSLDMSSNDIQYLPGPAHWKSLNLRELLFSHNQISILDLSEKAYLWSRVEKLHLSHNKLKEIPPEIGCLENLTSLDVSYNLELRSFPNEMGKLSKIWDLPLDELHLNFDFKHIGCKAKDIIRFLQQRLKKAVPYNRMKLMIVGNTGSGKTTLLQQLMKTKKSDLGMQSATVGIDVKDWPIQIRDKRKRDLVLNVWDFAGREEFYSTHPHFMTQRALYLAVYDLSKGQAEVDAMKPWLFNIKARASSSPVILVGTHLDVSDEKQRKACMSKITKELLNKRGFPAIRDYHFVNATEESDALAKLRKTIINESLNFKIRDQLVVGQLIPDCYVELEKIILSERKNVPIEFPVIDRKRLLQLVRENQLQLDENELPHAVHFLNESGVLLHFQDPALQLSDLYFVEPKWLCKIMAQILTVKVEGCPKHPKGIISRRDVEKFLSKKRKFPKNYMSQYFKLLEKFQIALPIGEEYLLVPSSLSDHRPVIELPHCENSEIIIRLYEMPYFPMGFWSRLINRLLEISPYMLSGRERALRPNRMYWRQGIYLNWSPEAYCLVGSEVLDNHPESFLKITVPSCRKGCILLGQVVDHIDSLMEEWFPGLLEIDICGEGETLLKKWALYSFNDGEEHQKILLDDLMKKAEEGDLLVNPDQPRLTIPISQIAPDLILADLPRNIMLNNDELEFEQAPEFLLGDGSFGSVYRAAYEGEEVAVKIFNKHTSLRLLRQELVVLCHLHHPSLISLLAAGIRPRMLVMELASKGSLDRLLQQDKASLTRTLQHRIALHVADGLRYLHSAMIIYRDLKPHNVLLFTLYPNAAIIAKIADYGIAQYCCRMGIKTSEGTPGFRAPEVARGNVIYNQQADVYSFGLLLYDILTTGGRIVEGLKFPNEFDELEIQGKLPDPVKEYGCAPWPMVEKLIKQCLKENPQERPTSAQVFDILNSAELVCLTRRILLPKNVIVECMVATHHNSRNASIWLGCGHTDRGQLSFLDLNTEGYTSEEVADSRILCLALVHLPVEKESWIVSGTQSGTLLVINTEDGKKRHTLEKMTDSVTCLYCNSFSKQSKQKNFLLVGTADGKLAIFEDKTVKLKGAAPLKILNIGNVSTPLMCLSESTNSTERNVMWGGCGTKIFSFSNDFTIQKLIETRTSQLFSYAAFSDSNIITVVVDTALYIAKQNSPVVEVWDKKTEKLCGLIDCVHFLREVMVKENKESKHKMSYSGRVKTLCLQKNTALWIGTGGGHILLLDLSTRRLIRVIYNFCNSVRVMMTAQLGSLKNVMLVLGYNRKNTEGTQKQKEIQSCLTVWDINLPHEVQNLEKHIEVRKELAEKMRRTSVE

For data set [6], the target named is T4, MAP/microtubule affinity-regulating kinase 4 (Homo sapiens, UniProt Q96L34).
T4 sequence (Q96L34 whole entry): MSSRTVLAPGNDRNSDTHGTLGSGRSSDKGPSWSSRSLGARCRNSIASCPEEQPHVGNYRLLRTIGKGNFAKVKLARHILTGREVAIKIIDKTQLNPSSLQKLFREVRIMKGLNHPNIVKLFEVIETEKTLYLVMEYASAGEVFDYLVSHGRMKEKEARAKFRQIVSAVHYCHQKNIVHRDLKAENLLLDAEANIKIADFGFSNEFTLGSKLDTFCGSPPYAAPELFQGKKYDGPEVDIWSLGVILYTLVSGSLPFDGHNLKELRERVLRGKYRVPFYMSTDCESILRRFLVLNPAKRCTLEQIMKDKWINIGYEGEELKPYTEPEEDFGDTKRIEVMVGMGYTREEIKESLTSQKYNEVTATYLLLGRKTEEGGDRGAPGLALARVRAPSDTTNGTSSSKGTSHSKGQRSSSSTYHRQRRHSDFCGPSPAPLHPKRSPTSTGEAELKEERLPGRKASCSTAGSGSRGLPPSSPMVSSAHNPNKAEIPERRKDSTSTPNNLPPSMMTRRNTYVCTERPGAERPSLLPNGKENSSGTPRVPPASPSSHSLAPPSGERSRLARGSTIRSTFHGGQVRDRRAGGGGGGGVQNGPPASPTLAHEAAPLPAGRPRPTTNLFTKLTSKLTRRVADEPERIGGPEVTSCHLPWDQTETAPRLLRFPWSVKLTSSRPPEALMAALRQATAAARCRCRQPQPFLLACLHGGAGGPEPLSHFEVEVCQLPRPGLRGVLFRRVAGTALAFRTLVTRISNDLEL
The data set is described as follows: Displacement of tracer K5 from NLuc fused MARK4 (unknown origin) expressed in HEK293 cells by NanoBRET assay. It is filed as cell-based.

Data set [7] deals with MAP/microtubule affinity-regulating kinase 3 (Homo sapiens, UniProt P27448). The data set is described as follows: Displacement of tracer K9 from NLuc fused MARK3 (unknown origin) expressed in HEK293 cells by NanoBRET assay. Format: cell-based.
Sequence of MAP/microtubule affinity-regulating kinase 3 (P27448 whole entry, the tested form may be a part): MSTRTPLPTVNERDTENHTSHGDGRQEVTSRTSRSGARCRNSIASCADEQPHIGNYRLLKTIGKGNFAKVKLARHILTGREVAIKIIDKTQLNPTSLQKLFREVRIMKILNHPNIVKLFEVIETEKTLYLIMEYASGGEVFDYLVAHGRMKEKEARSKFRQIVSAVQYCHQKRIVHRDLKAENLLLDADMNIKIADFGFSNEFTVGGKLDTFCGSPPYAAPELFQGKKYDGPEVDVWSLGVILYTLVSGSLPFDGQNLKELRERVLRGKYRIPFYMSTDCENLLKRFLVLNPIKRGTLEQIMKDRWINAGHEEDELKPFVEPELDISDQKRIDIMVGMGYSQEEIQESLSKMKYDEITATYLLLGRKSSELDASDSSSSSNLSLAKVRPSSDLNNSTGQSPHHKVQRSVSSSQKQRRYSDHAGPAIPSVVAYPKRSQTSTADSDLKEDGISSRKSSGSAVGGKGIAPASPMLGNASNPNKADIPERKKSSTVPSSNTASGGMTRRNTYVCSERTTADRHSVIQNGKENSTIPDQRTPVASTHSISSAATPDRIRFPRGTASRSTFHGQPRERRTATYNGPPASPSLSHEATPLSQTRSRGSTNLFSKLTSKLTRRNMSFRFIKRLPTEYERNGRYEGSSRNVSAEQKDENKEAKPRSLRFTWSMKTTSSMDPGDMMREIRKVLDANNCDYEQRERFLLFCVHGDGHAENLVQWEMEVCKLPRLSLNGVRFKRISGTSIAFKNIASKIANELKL
For data set [8], the target named is T5, Serine/threonine-protein kinase TBK1 (Homo sapiens, UniProt Q9UHD2).
T5 sequence (Q9UHD2 whole entry): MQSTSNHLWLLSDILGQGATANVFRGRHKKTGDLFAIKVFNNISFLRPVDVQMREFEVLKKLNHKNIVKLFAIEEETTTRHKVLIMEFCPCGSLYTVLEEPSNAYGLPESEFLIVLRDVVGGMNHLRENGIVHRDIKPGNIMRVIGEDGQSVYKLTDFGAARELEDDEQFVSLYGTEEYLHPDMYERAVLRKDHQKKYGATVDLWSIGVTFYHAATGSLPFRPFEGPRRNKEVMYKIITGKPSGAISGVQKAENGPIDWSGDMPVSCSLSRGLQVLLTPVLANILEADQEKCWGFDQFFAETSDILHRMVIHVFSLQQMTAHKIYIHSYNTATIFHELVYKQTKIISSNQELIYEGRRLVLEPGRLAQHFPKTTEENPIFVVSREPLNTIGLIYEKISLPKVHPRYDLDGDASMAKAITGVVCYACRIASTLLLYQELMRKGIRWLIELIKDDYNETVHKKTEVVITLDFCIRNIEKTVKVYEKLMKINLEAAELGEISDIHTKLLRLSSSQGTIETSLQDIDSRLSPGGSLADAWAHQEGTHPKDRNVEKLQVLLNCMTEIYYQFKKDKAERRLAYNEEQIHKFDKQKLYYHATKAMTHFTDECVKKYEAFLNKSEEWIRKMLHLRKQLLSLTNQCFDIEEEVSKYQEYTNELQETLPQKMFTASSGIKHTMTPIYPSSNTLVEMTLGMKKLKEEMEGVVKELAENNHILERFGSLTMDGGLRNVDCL
Description: Displacement of tracer K5 from NLuc fused TBK1 (unknown origin) expressed in HEK293 cells by NanoBRET assay. Format: cell-based. A digest of the protocol: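 HEK293 cells grown in DMEM with 10% FBS at 37 °C, 5% CO2. NanoBRET assay run in dose–response per manufacturer's protocol with tracer K-5 at 0.5 μM. SEM calculated for assays run more than once.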

The target of data set [9] is T6, Myosin light chain kinase 2, skeletal/cardiac muscle (Homo sapiens, UniProt Q9H1R3). Description: Inhibition of full length recombinant human MYLK2 using KKLNRTLSFAEPG as substrate incubated for 40 mins in presence of [gamma-33P-ATP] by radiometric scintillation assay. A digest of the protocol:
(§2)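 Eurofins radiometric enzymatic assay with ATP at Km for each kinase. IC50 was derived from a 9-point dose–response curve run in duplicate.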

The target in data set [10] is Serine/threonine-protein kinase NIM1 (Homo sapiens, UniProt Q8IY84). Description: Inhibition of full length recombinant human NIM1 using KKKVSRSGLYRSPSMPENLNRPR as substrate incubated for 40 mins in presence of [gamma-33P-ATP] by radiometric scintillation assay. Put shortly: as §2
Data set [11] concerns the target T3, Leucine-rich repeat serine/threonine-protein kinase 2. Description: Inhibition of NanoLuc-fused LRRK2 (unknown origin) expressed in HEK293 cells incubated for 2 hrs by NanoBRET assay. It is filed as cell-based. A digest of the protocol:
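Cellular target engagement by NanoBRET in dose–response, done in singlicate by Carna Biosciences following the manufacturer's protocol. Compounds tested at concentrations up to 10 μM.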

For data set [12], the target named is Death-associated protein kinase 3 (Homo sapiens, UniProt O43293). The data set is described as follows: Inhibition of recombinant human ZIPK (1 to 290 residues) using KKLNRTLSFAEPG as substrate measured after 40 mins in presence of [gamma33P]ATP by radiometric scintillation counting method. Put shortly: as §2
Sequence of Death-associated protein kinase 3 (O43293 whole entry, the tested form may be a part): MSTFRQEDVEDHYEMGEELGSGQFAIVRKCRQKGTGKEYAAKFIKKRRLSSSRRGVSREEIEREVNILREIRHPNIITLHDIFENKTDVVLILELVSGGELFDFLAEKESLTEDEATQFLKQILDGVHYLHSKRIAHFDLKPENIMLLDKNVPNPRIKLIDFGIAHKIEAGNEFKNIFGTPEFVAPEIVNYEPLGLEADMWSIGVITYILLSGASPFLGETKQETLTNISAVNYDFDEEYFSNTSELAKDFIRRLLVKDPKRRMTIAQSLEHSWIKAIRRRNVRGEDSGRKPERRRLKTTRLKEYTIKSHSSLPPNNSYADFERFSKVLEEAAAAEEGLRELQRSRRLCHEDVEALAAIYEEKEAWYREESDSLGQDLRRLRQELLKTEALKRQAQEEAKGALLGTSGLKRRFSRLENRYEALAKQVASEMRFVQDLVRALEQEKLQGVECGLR
Data set [13] concerns the target T7, Inhibitor of nuclear factor kappa-B kinase subunit epsilon (Homo sapiens, UniProt Q14164).
T7 sequence (Q14164 whole entry): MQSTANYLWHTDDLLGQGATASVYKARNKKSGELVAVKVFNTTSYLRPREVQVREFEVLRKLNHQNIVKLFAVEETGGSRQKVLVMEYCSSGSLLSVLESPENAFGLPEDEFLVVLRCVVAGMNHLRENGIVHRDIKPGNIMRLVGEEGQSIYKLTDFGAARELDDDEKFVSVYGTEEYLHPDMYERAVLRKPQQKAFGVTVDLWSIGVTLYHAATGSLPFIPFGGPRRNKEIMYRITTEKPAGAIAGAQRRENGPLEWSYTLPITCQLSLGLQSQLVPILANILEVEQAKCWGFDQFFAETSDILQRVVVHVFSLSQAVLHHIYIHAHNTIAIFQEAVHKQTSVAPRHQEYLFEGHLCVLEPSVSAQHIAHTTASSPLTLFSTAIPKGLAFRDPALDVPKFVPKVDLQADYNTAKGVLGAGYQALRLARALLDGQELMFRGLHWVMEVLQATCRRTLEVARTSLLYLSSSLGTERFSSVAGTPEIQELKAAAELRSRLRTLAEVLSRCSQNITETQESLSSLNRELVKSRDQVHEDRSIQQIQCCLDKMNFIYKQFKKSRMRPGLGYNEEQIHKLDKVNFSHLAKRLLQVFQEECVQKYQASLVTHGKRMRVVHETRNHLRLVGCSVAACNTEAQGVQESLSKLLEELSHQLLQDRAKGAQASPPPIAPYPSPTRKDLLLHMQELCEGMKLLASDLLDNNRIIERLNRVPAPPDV
The data set is described as follows: Inhibition of full length recombinant human IKKepsilon using casein as substrate incubated for 40 mins in presence of [gamma-33P-ATP] by radiometric scintillation assay. A digest of the protocol:
as §1

Data set [14] can be described thus: Inhibition of human TTBK1 (1 to 479 residues) using Casein as substrate measured after 40 mins in presence of [gamma33P]ATP by scintillation counting method. Put shortly:
as §1

The target in data set [15] is Macrophage colony-stimulating factor 1 receptor (Homo sapiens, UniProt P07333). The data set is described as follows: Inhibition of NanoLuc-fused CSF1R (unknown origin) expressed in HEK293 cells incubated for 2 hrs by NanoBRET assay. Format: cell-based.
The target in data set [16] is MAP kinase-interacting serine/threonine-protein kinase 2 (Homo sapiens, UniProt Q9HBH9). Description: Inhibition of full length recombinant human MKNK2 using myelin basic protein as substrate incubated for 40 mins in presence of [gamma-33P-ATP] by radiometric scintillation assay. Put shortly: as §1
Sequence of MAP kinase-interacting serine/threonine-protein kinase 2 (Q9HBH9 whole entry, the tested form may be a part): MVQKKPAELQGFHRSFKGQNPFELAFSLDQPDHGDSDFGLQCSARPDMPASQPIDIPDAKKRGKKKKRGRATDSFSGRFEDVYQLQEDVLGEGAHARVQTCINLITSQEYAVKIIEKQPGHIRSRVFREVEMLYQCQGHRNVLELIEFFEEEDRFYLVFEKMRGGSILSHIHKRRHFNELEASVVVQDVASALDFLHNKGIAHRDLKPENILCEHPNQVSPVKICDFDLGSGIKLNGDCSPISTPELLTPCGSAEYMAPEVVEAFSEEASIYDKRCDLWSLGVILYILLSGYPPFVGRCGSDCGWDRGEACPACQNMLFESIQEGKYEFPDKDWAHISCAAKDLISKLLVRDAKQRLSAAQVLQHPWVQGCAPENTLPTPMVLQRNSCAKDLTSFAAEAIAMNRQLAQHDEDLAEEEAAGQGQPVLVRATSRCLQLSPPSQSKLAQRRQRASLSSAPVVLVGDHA
Data set [17] concerns the target T6, Myosin light chain kinase 2, skeletal/cardiac muscle. The data set is described as follows: Inhibition of NanoLuc-fused MYLK2 (unknown origin) expressed in HEK293 cells incubated for 2 hrs by NanoBRET assay. Format: cell-based. A digest of the protocol:
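Cellular NanoBRET target-engagement assays were run by Carna Biosciences to the manufacturer's protocol. Dose–response was in singlicate, with compounds tested at concentrations up to 10 μM.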

T6 sequence (Q9H1R3 whole entry): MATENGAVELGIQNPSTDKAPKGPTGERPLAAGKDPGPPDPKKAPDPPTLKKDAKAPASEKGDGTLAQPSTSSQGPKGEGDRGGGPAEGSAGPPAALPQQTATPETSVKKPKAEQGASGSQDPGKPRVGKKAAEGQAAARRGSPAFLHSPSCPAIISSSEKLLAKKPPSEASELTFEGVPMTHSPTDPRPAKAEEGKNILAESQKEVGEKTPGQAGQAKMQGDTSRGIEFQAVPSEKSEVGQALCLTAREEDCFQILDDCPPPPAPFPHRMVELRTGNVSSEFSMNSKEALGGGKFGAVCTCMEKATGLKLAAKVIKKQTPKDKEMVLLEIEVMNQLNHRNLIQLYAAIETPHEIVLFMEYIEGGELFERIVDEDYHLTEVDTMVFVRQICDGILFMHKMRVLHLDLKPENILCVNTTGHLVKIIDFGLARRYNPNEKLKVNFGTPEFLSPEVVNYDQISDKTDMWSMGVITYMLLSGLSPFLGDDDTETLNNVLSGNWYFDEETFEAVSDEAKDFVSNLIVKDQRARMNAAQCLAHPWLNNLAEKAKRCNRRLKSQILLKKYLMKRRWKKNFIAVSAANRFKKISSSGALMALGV

As usually defined, the IC50 is the midpoint of a concentration-inhibition curve. Regarding `Cc1nn(CC(F)(F)F)cc1Nc1ncc(C2CC2)c(NCCc2c[nH]cn2)n1`, the Peff in data set [1] was 3.89 10^-7 cm/s. Besides, the % control in data set [2] is 59%. In addition, the IC50 in data set [3] is over 10 µM; in data set [5] it was 0.089 µM; in [6] it was over 10 µM; in data set [7], over 10 µM; in data set [8] it was over 10 µM; in data set [9], 1.12 µM. In addition, the concentration for half-maximal inhibition (IC50) in [10] is 4.4 µM; in [11], over 10 µM. The Kinetic_solubility in data set [4] turned out to be 171 µM.

Take `Cc1nn(CC(F)(F)F)cc1Nc1ncc(Br)c(NCc2ccc(S(N)(=O)=O)cc2)n1`: the Peff result in data set [1] (BLD = below limit of detection) is “Bld”. Further, the half-inhibitory concentration (IC50) was over 10 µM in [12]; over 10 µM in data set [3]; 0.552 µM in data set [13]; 0.037 µM in data set [14]; over 10 µM in [15]; 1.37 µM in data set [16]. Besides, the IC50 was over 10 µM in data set [6], over 10 µM in data set [7] and 0.339 µM in [8]. This compound returned a Kinetic_solubility in data set [4] of 176.9 µM.

As for `Cc1nn(CC(F)(F)F)cc1Nc1nccc(NCCc2cnc[nH]2)n1`, in [1], the Peff is recorded as 6.23 10^-8cm/s. For the same compound, the IC50 in [17] is 3.67 µM; in data set [3], over 10 µM; in [6], over 10 µM; in data set [7] it was over 10 µM; in data set [8] it was over 10 µM; in data set [9], 0.479 µM. In [2], the % control amounted to 91%. In addition, the Kinetic solubility in data set [4] was 177 µM.
